The values below come from ChEMBL document CHEMBL1123864, “Synthetic bovine prothrombin precursor 13-29 for studies of vitamin K dependent carboxylase” (J Med Chem, 1987).

The target of series [1] is T1, Vitamin K-dependent gamma-carboxylase (Rattus norvegicus) (UniProt O88496).
T1 sequence (whole entry): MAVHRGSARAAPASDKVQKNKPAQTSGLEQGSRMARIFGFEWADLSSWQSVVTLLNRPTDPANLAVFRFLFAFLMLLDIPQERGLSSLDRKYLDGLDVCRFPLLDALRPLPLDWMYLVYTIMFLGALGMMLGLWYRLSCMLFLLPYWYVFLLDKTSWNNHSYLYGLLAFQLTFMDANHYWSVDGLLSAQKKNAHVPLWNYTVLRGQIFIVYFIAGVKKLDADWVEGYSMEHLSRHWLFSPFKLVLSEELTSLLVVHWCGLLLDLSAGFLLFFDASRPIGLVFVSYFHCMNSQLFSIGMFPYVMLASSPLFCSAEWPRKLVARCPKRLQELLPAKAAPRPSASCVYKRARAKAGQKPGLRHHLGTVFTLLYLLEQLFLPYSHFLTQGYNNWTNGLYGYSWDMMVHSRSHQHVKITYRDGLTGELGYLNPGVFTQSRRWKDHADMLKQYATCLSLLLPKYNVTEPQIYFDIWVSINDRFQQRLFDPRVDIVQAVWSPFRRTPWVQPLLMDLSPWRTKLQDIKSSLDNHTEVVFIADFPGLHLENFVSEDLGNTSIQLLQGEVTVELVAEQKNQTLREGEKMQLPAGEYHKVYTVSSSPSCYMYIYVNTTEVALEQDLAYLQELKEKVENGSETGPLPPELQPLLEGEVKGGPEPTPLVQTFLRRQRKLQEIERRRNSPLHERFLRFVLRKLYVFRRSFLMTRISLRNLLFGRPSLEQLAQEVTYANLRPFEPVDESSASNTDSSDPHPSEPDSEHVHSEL
Kind of series: Substrate activity was determined for the rat liver microsomal vitamin K dependent carboxylase by dpm incorporation at 0.0625 mM. The procedure, abridged:
(§1)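 Rat liver microsomal carboxylase with the peptide as substrate. Incubations ran 60 min at 17 °C in duplicate and were averaged. Read-out was dpm incorporated, with the no-vitamin K blank subtracted. The enzyme requires oxygen, reduced vitamin K and carbon dioxide.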
In general terms: Liver microsomes are vesicles of endoplasmic reticulum, rich in cytochrome P450 enzymes.

Series [2] addresses T1, Vitamin K-dependent gamma-carboxylase (Rattus norvegicus). As to the kind of experiment: Substrate activity was determined for the rat liver microsomal vitamin K dependent carboxylase by dpm incorporation at 0.125 mM. The procedure, abridged: as §1
Series [3] has the same target. As to the kind of experiment: Substrate activity was determined for the rat liver microsomal vitamin K dependent carboxylase by dpm incorporation at 0.25 mM. The procedure, abridged: as §1
For series [4] the target is unchanged. Kind of series: Evaluated as substrate for the rat liver microsomal vitamin K dependent carboxylase by dpm incorporation at 0.0625 mM. The procedure, abridged:
as §1

For series [5] the target is unchanged. As to the kind of experiment: Evaluated as substrate for the rat liver microsomal vitamin K dependent carboxylase by dpm incorporation at 0.125 mM. The procedure, abridged: as §1
Series [6] shares this target. Kind of series: Evaluated as substrate for the rat liver microsomal vitamin K dependent carboxylase by dpm incorporation at 0.25 mM. The procedure, abridged:
as §1

Substrate in series [7]: CC(C)C[C@H]1NC(=O)[C@H](N)CSSC[C@@H](C(=O)O)NC(=O)[C@@H]2CCCN2C(=O)[C@@H](CCC(=O)O)NC(=O)[C@H](CCC(=O)O)NC1=O
Kind of series: Binding affinity was evaluated for the compound against Vitamin K dependent carboxylase.

Peptide text beside a SMILES is read from it. * marks the point of attachment. Boc = CC(C)(C)OC(=O)*; Acm = CC(=O)NC*

In the case of `CC(=O)NCSC[C@H](NC(=O)[C@H](CCC(=O)O)NC(=O)[C@H](CCCN=C(N)N)NC(=O)[C@H](CCC(=O)O)NC(=O)[C@H](CC(C)C)NC(=O)[C@@H](N)CC(N)=O)C(=O)N[C@@H](CC(C)C)C(=O)N[C@@H](CCC(=O)O)C(=O)N[C@@H](CCC(=O)O)C(=O)N1CCC[C@H]1C(=O)N[C@@H](CSCNC(C)=O)C(=O)N[C@@H](CO)C(=O)N[C@@H](CCCN=C(N)N)C(=O)N[C@@H](CCC(=O)O)C(=O)N[C@@H](CCC(=O)O)C(=O)N[C@@H](C)C(=O)N[C@@H](Cc1ccccc1)C(=O)O` (H-NLEREC(Acm)LEEPC(Acm)SREEAF-OH), the Activity stood at 480 in series [1], 920 in series [2] and 2380 in series [3].
For the molecule `COC(=O)[C@H](CC(C)C)NC(=O)[C@H](CCC(=O)O)NC(=O)[C@H](CCC(=O)O)NC(=O)OC(C)(C)C` (Boc-Glu-Glu-Leu-OMe), the Activity turned out to be 3020 in series [4], 5770 in series [5] and 11400 in series [6].
On to `CC(C)C[C@H](NC(=O)[C@@H](N)CC(N)=O)C(=O)N[C@@H](CCC(=O)O)C(=O)N[C@@H](CCCN=C(N)N)C(=O)N[C@@H](CCC(=O)O)C(=O)N[C@@H]1CSSC[C@@H](C(=O)N[C@@H](CO)C(=O)N[C@@H](CCCN=C(N)N)C(=O)N[C@@H](CCC(=O)O)C(=O)N[C@@H](CCC(=O)O)C(=O)N[C@@H](C)C(=O)N[C@@H](Cc2ccccc2)C(=O)O)NC(=O)[C@@H]2CCCN2C(=O)[C@@H](CCC(=O)O)NC(=O)[C@H](CCC(=O)O)NC(=O)[C@@H](CC(C)C)NC1=O`, for which the values for the Activity in series [1], in series [2] and in series [3] were 240, 480 and 810, respectively.

B1: Vitamin K-dependent gamma-carboxylase (Rattus norvegicus), O88496 (protein)
chain: MAVHRGSARAAPASDKVQKNKPAQTSGLEQGSRMARIFGFEWADLSSWQSVVTLLNRPTDPANLAVFRFLFAFLMLLDIPQERGLSSLDRKYLDGLDVCRFPLLDALRPLPLDWMYLVYTIMFLGALGMMLGLWYRLSCMLFLLPYWYVFLLDKTSWNNHSYLYGLLAFQLTFMDANHYWSVDGLLSAQKKNAHVPLWNYTVLRGQIFIVYFIAGVKKLDADWVEGYSMEHLSRHWLFSPFKLVLSEELTSLLVVHWCGLLLDLSAGFLLFFDASRPIGLVFVSYFHCMNSQLFSIGMFPYVMLASSPLFCSAEWPRKLVARCPKRLQELLPAKAAPRPSASCVYKRARAKAGQKPGLRHHLGTVFTLLYLLEQLFLPYSHFLTQGYNNWTNGLYGYSWDMMVHSRSHQHVKITYRDGLTGELGYLNPGVFTQSRRWKDHADMLKQYATCLSLLLPKYNVTEPQIYFDIWVSINDRFQQRLFDPRVDIVQAVWSPFRRTPWVQPLLMDLSPWRTKLQDIKSSLDNHTEVVFIADFPGLHLENFVSEDLGNTSIQLLQGEVTVELVAEQKNQTLREGEKMQLPAGEYHKVYTVSSSPSCYMYIYVNTTEVALEQDLAYLQELKEKVENGSETGPLPPELQPLLEGEVKGGPEPTPLVQTFLRRQRKLQEIERRRNSPLHERFLRFVLRKLYVFRRSFLMTRISLRNLLFGRPSLEQLAQEVTYANLRPFEPVDESSASNTDSSDPHPSEPDSEHVHSEL
The term Km denotes the substrate concentration at which the rate is half of its maximum. As to B1, the Km in series [7] was 3000 µM.
